Source: PubChem (several laboratories)
The list is not random: actives were taken first. Their share in the collection is about 3.1%.
TAG inh: inhibitors of triacylglycerol accumulation, primary screen, cell-based, uHTS, fluorescence, H9c2; H9c2 cells, Nile Red lipid (TAG) fluorescence; cells loaded with 200 µM oleic acid; inhibition, % at 12.5 µM; 230,000 tested, 0.66% active;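 active = pattern-corrected inhibition of lipid staining of at least 50% with the nuclear-stain viability signal not falling by more than 50%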;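 also: 0% = DMSO wells and 100% = triacsin C control wells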
Beta cell apopt: inhibitors of cytokine-induced beta cell apoptosis, primary screen, luminescence. INS-1E cytokine-induced death, ATP luminescence, 48 h; percent of positive-control rescue, neutral wells zero. 300,000 tested, 0.8% active. protection from apoptosis, % (concentration not given with the values);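 active = Every replicate reaches about 75%, or at least half do and their mean reaches it too, limit read from the data; inconclusive = At least half of replicates reach the limit but their mean does not; inactive = Under half of replicates reach the limit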;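 also: 0% = cytokine-treated negative control wells and 100% = positive control rescue; higher means more ATP so stronger rescue from cytokine killing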
T cruzi inh: inhibitors of intracellular T. cruzi growth, primary screen, luminescence, NIH3T3 host cells; T. cruzi beta-gal in NIH3T3, 90 h; inhibition, % (no concentration beside the values); AID 1885, 2009; 300,000 tested, 1.4% active;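 active = mean inhibition across valid replicates above about 55%, limit read from the data; inconclusive = mean below that limit but half or more replicates reach it; inactive = mean below it, under half of replicates reach it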;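 also: signal also drops with host cell toxicity which is not excluded here; 0% = plate median of DMSO wells and 100% = zero luminescence signal; higher percent means less beta-gal luminescence so fewer parasites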
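System: mouse NIH/3T3 fibroblasts infected with β-gal-expressing T. cruzi Tulahuen C4 / Input: NIH/3T3 cells, 5,000 per well / Buffer or medium: Low-serum DMEM with 2% FBS / Probe or stimulus: 5000 reporter trypomastigotes per well / Schedule: ≥90 h infection period, 3 h prior cell attachment / Measured by: GalScreen luminescence, 60 min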
A1 inh: caspase 3/7 activation in MEF A1-2A-BIM cells, primary screen, A1 inhibitor project, cell-based, luminescence, HTS; caspase activation, % (concentration not given with the values); 330,000 tested, 0.066% active; Caspase-Glo 3/7 luminescence, 3 h; percent of clofoctol response, vehicle zero;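 active = over half of replicate activation scores above 10%, or exactly half above 10 with the replicate mean above 10; inconclusive = replicate mean below 10 yet half the replicates above 10; inactive = over half of replicates below 10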
Calb FLC: C. albicans growth inhibition with fluconazole, primary screen, CaCi-2 strain, Alamar Blue fluorescence; AID 1979, 2009; C. albicans CaCi-2 + fluconazole, 48 h; growth inhibition, % (concentration not given with the values); 300,000 tested, 0.57% active;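 active = growth inhibition above about 58% in most replicates, limit read from the data, passing the limit was not always enough; inconclusive = exactly half the replicates above a set limit; inactive = most replicates below a set limit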;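 also: all wells also contain fluconazole at 8 µg/ml as a sub-toxic cotreatment; 0% = median of DMSO wells and 100% = median of geldanamycin control wells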
CSC inhib: cancer stem cell viability inhibitors, primary screen, luminescence; cancer stem cell-like cells viability; 300,000 tested, 1.1% active; inhibition, % at 7.5 µM; in the data active = inhibition above about 75%; inconclusive = no clear call, values can overlap the other calls; tested in HMLE shEcad cells
The depositor's hits bear a star; ? = inconclusive; nt = no result given.

SMILES	TAG inh	Beta cell apopt	T cruzi inh	A1 inh	Calb FLC	CSC inhib
O=C(CCS(=O)(=O)c1ccc(Cl)cc1)Nc1nc(-c2ccncc2)cs1	nt	-22	5	0	85*	9
O=C(c1c[nH]c2ccccc12)C(Cl)c1ccccc1 (stereo unspecified)	nt	-25	-11	3	7	83*
Cc1ccc(S(=O)(=O)N2CCC(C(=O)Nc3ccc(S(=O)(=O)N4CCCC4)cc3)CC2)cc1	-13	2	26	-1	-7	nt
CCOC(=O)c1c(NC(=O)CSc2nc3ccc(C)cc3[nH]2)sc2c1CC(C)(C)NC2(C)C	11	-5	61*	0	-4	78*
CCC(C)NC(=O)C1(N2C(=O)c3ccccc3C2=O)CCCC1 (stereo unspecified)	-24	nt	nt	nt	nt	nt
O=C(NCc1ccccc1Cl)c1cccc2c1C(=O)c1ccc(-c3ccc(OC(F)(F)F)cc3)cc1S2(=O)=O	-3	16	nt	10*	nt	65
O=C(CN1C(=O)COc2ccc(S(=O)(=O)N3CCCCCC3)cc21)NCc1ccc(F)cc1	-18	7	5	0	2	nt
C=CC[C@H](CC(=O)N(CCO)Cc1ccccc1)C(=O)N[C@H](COC(=O)[C@@H](CC=C)Cc1ccc(F)cc1)C(C)(C)C	37	0	nt	0	nt	nt
O=C(N/N=C/c1ccc(COc2ccc(Br)cc2)o1)c1ccc2c(c1)OCO2	-47	nt	20	nt	4	nt
COc1ccc(C(=O)NC2CCN(CC(=O)NCc3ccccc3F)CC2)cc1	nt	0	-5	0	33	7
COc1ccc(C2c3ccc4ccccc4c3Oc3ncn(CCCN(C)C)c(=N)c32)cc1 (stereo unspecified)	nt	112*	42	1	23	105*
Cc1cc(C)c(NC(=O)CSCc2c(C)noc2C)c(Cl)c1	-7	nt	nt	nt	nt	nt
COc1cc(CNC(=O)Nc2nc(C(N)c3ccccc3)cs2)cc(OC)c1OC (stereo unspecified)	23	nt	nt	nt	nt	nt
CCN(CC)/C(=N\S(=O)(=O)c1ccccc1C)c1ccccc1	nt	nt	-17	0	26	12
O=C(NCc1ccc(F)cc1)c1cc(C2CCCN(C(=O)CCCc3ccccc3)C2)on1 (stereo unspecified)	-4	nt	nt	nt	nt	nt
CCOc1cc(/C=C2\N=C(SC(C)C(N)=O)N(c3ccc(OC(F)F)cc3)C2=O)ccc1O (stereo unspecified)	10	17	-15	0	14	103*
Cc1ccc(SCC(=O)Nc2cc([N+](=O)[O-])ccc2O)cc1	-2	4	-8	-1	87*	-9
Cc1ccc(NC(=O)COC(=O)COc2cccc3c2OC(C)(C)C3)cc1S(=O)(=O)N1CCOCC1	-7	0	1	-1	-1	-12
CCOC(=O)/C(=N\Nc1ccccc1)c1csc(Nc2ccc(C)cc2)n1	nt	5	60*	0	-3	74
O=[N+]([O-])c1cc(C(F)(F)F)ccc1NCCc1c[nH]c2ccccc12	nt	2	25	0	23	99*
CCOC(=O)c1c(NC(=S)NCC2CCCO2)sc(C)c1C (stereo unspecified)	7	nt	1	-1	85*	-10
Cc1cc(-c2ccccc2)n(-c2cc(N/N=C/c3ccccc3O)ncn2)n1	nt	77*	nt	2	nt	105*
COc1cc(C[C@H](C)[C@H](C)Cc2ccc3c(c2)OCO3)ccc1O	-15	-11	3	1	-9	127*
COc1ccc(-c2cc(NC=O)c3ncc(-c4ccc(OC)c(OC)c4)n3c2)cc1OC	14	nt	nt	nt	nt	nt
Clc1ccc2c(N/N=C/c3cccnc3)ccnc2c1	-14	26	65*	0	44	0
SMILES	TAG inh	Beta cell apopt	T cruzi inh	A1 inh	Calb FLC	CSC inhib
Cc1ccc(C)c2[nH]c(=O)c(CN(Cc3nnnn3C3CCCCC3)CC3CCCO3)cc12 (stereo unspecified)	nt	-3	26	1	14	-13
CC(=O)SC(C[N+](=O)[O-])c1cn(C(C)=O)c2ccccc12 (stereo unspecified)	6	2	-12	0	112*	-2
CC(Sc1nnc(C2CC2)n1C1CC1)C(=O)NC1(C#N)CCCCC1 (stereo unspecified)	-1	-1	nt	1	nt	nt
CCN(CC)c1ccc(/C=N/Nc2nc3ccccc3[nH]2)c(O)c1	nt	122*	59*	0	98*	101*
CN(Cc1ccc(F)cc1)C(=O)c1cc(S(=O)(=O)N2CCCCC2)ccc1N1CCOCC1	-6	nt	nt	nt	nt	nt
O=C(C[n+]1ccccc1)N/N=C/c1ccc(Cl)cc1	6	-6	nt	-1	nt	nt
Cc1ccc(C(=O)NCC(=O)N2CCN(c3ccccc3O)CC2)s1	14	nt	nt	nt	nt	nt
O=S(=O)(Cc1ccc(Cl)cc1)N1CCN(Cc2ccccc2)CC1	nt	3	6	0	125*	-6
COc1ccccc1NS(=O)(=O)c1cccc(NC(=O)Nc2ccc(Cl)cc2)c1	-51	47	67*	0	-1	nt
COc1cccc(NC(=O)CNC(=O)c2ccc(C)o2)c1	6	-10	6	1	-8	-12
CC1=C(n2nnc([N+](=O)[O-])n2)C(c2cccnc2)C(C#N)=C(N)O1 (stereo unspecified)	-2	nt	57*	-1	34	-2
Cc1nc(C(=O)Nc2ccccc2)sc1C1(C)CC(c2cccnc2)=NO1 (stereo unspecified)	nt	4	-14	-1	-19	-1
COC(=O)C1=C(C)N(Cc2ccccc2)C(=NCc2cccc(Cl)c2)N[C@H]1c1ccccc1	38	9	nt	1	nt	122*
Cc1ccc(N2C(=O)C3CCC(C)(C2=O)C3(C)C)cc1 (stereo unspecified)	-5	-3	-12	0	-2	-12
CCOc1cc(/C=C(\C#N)C(=O)NCC2CCCO2)ccc1OCC(N)=O (stereo unspecified)	0	0	-13	2	105*	0
COc1ccc(NC(=O)N2CCN(c3cccc(C(F)(F)F)c3)CC2)cc1	-14	2	-13	0	23	7
Cc1ccc(S(=O)(=O)Nc2ccccc2N(C)S(=O)(=O)c2ccc(C)cc2)cc1	1	110*	21	-1	12	32
COc1cccc(CNC(=O)CCC2CCCN(Cc3cc4ccccc4o3)C2)c1 (stereo unspecified)	12	3	62*	0	-4	8
Cc1cc(-n2cc(Br)c(=O)[nH]c2=O)nc(-c2ccccc2)n1	9	-2	5	1	0	-4
CN(CC(=O)Nc1ccccc1Cl)C(=O)Cn1nnc(-c2ccc(F)cc2)n1	14	nt	-7	0	7	-1
CCN(Cc1ccccc1)C(c1cccs1)c1nnnn1C1CCCCC1 (stereo unspecified)	nt	101*	56*	0	1	39
O=[N+]([O-])c1ccc(S(=O)(=O)N2CCN(Cc3c[nH]c4ccccc34)CC2)cc1	5	0	74*	nt	4	nt
CCCC(c1nnnn1Cc1ccco1)N1CCN(c2cc(Cl)ccc2C)CC1 (stereo unspecified)	3	2	nt	-1	nt	136*
O=C(c1ccccc1)N1CCN(S(=O)(=O)c2cccc(NS(=O)(=O)c3ccccc3)c2)CC1	nt	nt	11	0	-1	10
